Assay results reported in publication PMC8851646 (ACS Omega, 2022).
pIC50: −log10 of the molar value. In brackets after ≈: the same amount, converted by molar mass. Like-named read-outs stand apart in the source and are kept apart here.

Columns and labels:
[1] = tested on: K. pneumoniae NB29017; assay: Qualitative inhibition of mucoid appearance of colonies on solid LB agar; assay type: cell-based, Klebsiella pneumoniae; settings: 4 fully mucoid, 0 nonmucoid, by eye
Outline: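 Test compound dissolved in DMSO (12.8 mg/mL stock) and mixed into melted LB agar at 0–16 μg/mL final, then set in six-well plates. Mucoid wild-type NB29017 streaked for single colonies in each well. Plates incubated 18 h at 37 °C, then 2 h at 4 °C. Mucoid appearance scored by eye from 0 (none) to 4 (normal hypermucoid).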

[2] = tested on: K. pneumoniae wbbM mutant (NB29018) co-cultured with T. pyriformis; assay: Tp/Kp co-culture assay with cell surface-defective wbbM mutant; assay type: cell-based, Klebsiella pneumoniae; settings: Tp threshold 4625–18,500 Tp/mL
[3] = tested on: P. aeruginosa; settings: against P. aeruginosa; cited from earlier work
[4] = tested on: K. pneumoniae NB29017; assay: Electron microscopy of cell surface material; assay type: cell-based, Klebsiella pneumoniae; settings: grown in SM medium with 32 μg/mL compound
Outline: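 K. pneumoniae NB29017 grown overnight with shaking at 37 °C in 10 mL SM medium, with or without test compound at 32 μg/mL. Diluted 1:50 into the same medium and grown to OD600 of about 2. Cells pelleted at 3000g and washed in Na-cacodylate pH 7.2. Fixed 2 h at 4 °C (2.5% glutaraldehyde, 1% tannic acid, 0.1 M Na-cacodylate, pH 7.2). Pelleted, taken up in cacodylate buffer and examined by electron microscopy.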

[5] = tested on: K. pneumoniae NB29017 co-cultured with T. pyriformis; assay: T. pyriformis/K. pneumoniae; assay type: cell-based, Klebsiella pneumoniae
[6] = tested on: erythrocytes from defibrinated sheep blood; assay: Red blood cell hemolysis; assay type: cell-based; settings: Table 1; concentration causing 50% hemolysis
[7] = Red blood cell hemolysis; assay type: cell-based, sheep; settings: sheep, erythrocytes from defibrinated sheep blood, pH 7.5
[8] = Cytotoxicity in K562 cells; assay type: cell-based; settings: human
[9] = tested on: Staphylococcus aureus; assay: Antibacterial MIC, Gram-positive control; assay type: cell-based; settings: read-out: MIC Sa
[10] = target: T1, P. aeruginosa LpxC (Pseudomonas aeruginosa, UniProt P47205); assay: Inhibition of purified LpxC enzyme; assay type: biochemical
T1 sequence (P47205 1-303): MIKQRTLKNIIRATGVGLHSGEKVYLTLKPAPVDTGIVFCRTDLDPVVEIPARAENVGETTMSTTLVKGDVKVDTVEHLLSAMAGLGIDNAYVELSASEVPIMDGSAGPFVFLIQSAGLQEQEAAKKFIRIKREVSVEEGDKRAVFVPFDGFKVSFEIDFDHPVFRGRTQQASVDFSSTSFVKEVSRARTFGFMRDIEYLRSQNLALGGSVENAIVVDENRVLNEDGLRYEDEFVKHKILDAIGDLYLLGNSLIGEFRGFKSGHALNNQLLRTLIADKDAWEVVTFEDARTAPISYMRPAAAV

[11] = tested on: K. pneumoniae (Kp); assay: Antibacterial MIC, broth; assay type: cell-based; settings: Klebsiella pneumoniae, read-out: MIC, broth-based
[12] = tested on: K. pneumoniae NB29017; assay: Agar MIC; assay type: cell-based; settings: Klebsiella pneumoniae, NB29017, read-out: agar MIC
[13] = tested on: K. pneumoniae NB29017; assay: Kp-only counterscreen for direct antibacterial activity; assay type: cell-based; settings: Klebsiella pneumoniae, NB29017, read-out: IC50 for Kp only, hit from the HTS
[14] = read-out: Tp/Kp IC50, Table 2; expressed as μg/mL for comparison to agar values
[15] = read-out: IC50 Tp/Kp, Table 1; freshly dissolved powder, top concentration 20 μM

C=CCSc1nnc(C)c(O)n1 [D1, C=CCSc1nnc(C)c(O)n1, reference compound]
qualitative score on solid medium ([1]; 2 μg/mL compound in agar): 4 | qualitative score on solid medium ([1]; 4 μg/mL compound in agar): 3 | qualitative score on solid medium ([1]; 8 μg/mL compound in agar): slight | qualitative score on solid medium ([1]; 16 μg/mL compound in agar): 1 | activity in the Tp/Kp wbbM assay [2]: largely retained | efficacy in an animal model of infection [3]: efficacy | surface polysaccharide material by electron microscopy [4]: largely devoid of this | pIC50 ([5]; read-out: Tp/Kp IC50, D1 control on the same plate, Tp set at 25000): 5.64 | pIC50 ([5]; read-out: Tp/Kp IC50, D1 control on the same plate; Tp set at 25000): 5.56 | IC50 [5, 14]: 0.54 µg/mL | pIC50 ([5]; read-out: median IC50 for D1 across 28 hit confirmation runs, standard deviation of 0.3): 5.70

COc1ccc2nc(NC(=O)c3cc(=O)c4ccccc4o3)sc2c1 [compound 63, COc4ccc3N=C(NC(=O)C2=CC(=O)c1ccccc1O2)Sc3c4]
RBC hemolysis (HC50) [6]: 64 µM | hemolysis at 1 h [7]: 8.3% | qualitative score on solid medium ([1]; 1 μg/mL compound in agar): 1 | qualitative score on solid medium ([1]; 2 μg/mL compound in agar): 0 | qualitative score on solid medium ([1]; 4 μg/mL compound in agar): 0 | qualitative score on solid medium ([1]; 8 μg/mL compound in agar): 0 | qualitative score on solid medium ([1]; 16 μg/mL compound in agar): 0 | pIC50 [8]: 4.46 | pIC50 [5, 15]: 6.96 | IC50 [5, 14]: 0.04 µg/mL | MIC [9]: > 128 µg/mL

CC(C)(N)C(NC(=O)c1ccc(OCC#CC2CC2)cc1)C(=O)NO (stereo not drawn) [compound 180, CC(C)(N)C(NC(=O)c1ccc(cc1)OCC#CC2CC2)C(=O)NO]
pIC50 [8]: 4.16 | pIC50 [10]: 7.40 | pIC50 [5, 15]: 5.94 | MIC [9]: > 128 µg/mL

O=CN(O)CCCP(=O)(O)O [fosmidomycin]
MIC [11]: > 128 µg/mL | MIC [12]: 0.5 µg/mL (≈ 2.73 µM) | pIC50 [13]: < 4.70 | pIC50 ([5]; read-out: IC50 for Tp/Kp, hit from the HTS): > 7.11
